Assay type in all cases: functional, organism-based
Assay [1] is filed under the species Mus musculus. Put plainly: Tested for Color of the Final Reaction Product ofTPP-I Histochemical Staining with compound in the presence of p-anisaldehyde in mouse kidney cell preparations; yellow-greenautofluorescent color was observed. The method in brief: (§1)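 Mice were given an anesthetic overdose, then perfused transcardially with 0.9% saline followed by 2% paraformaldehyde in 0.2 M phosphate buffer. Tissues were postfixed 2 h, cryoprotected in 25% sucrose and frozen. Cryostat sections (10 µm) were embedded in 0.5% celloidin and incubated at 37 °C for 4 h in 0.1 M acetate pH 4.5 with 1 mM substrate plus 1 mg/mL of the listed aldehyde. Staining was scored by microscopy on ≥5 sections/animal from ≥3 animals.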

For assay [2], the species on record is Mus musculus. Put plainly: Tested for Intensity of the Final Reaction Product ofTPP-I Histochemical Staining with compound in the presence of benzaldehyde in mouse kidney cell preparations. The method in brief:
as §1

The species entered for assay [3] is Mus musculus. Put plainly: Tested for Intensity of the Final Reaction Product ofTPP-I Histochemical Staining with compound in the presence of p-anisaldehyde in mouse kidney cell preparations;. The method in brief: as §1
The species named for assay [4] is Mus musculus. Put plainly: Tested for Color of the Final Reaction Product ofTPP-I Histochemical Staining with compound in the presence of p-nitrobenzaldehyde in mouse kidney cell preparations; yellow-greenautofluorescent color was observed. The method in brief:
as §1

Assay [5] is filed under the species Mus musculus. Put plainly: Tested for Color of the Final Reaction Product ofTPP-I Histochemical Staining with compound in the presence of benzaldehyde in mouse kidney cell preparations; yellow-greenautofluorescent color was observed. The method in brief:
as §1

The species named for assay [6] is Mus musculus. Description: Tested for Intensity of the Final Reaction Product ofTPP-I Histochemical Staining with compound in the presence of p-nitrobenzaldehyde in mouse kidney cell preparations. The method in brief:
as §1

For assay [7], the species on record is Mus musculus. Put plainly: Tested for Intensity of the Final Reaction Product ofTPP-I Histochemical Staining with compound in the presence of p-nitrobenzaldehyde in mouse kidney cell preparations;. The method in brief: as §1
Assay [8] is filed under the species Mus musculus. Put plainly: Tested for Color of the Final Reaction Product ofTPP-I Histochemical Staining with compound in the presence of benzaldehyde in mouse kidney cell preparations; yellow-green color was observed. The method in brief: as §1
The species named for assay [9] is Mus musculus. Description: Tested for Color of the Final Reaction Product ofTPP-I Histochemical Staining with compound in the presence of p-anisaldehyde in mouse kidney cell preparations; yellow-green color was observed. The method in brief:
as §1

For assay [10], the species on record is Mus musculus. Description: Tested for Color of the Final Reaction Product ofTPP-I Histochemical Staining with compound in the presence of p-nitrobenzaldehyde in mouse kidney cell preparations; yellow-greencolor was observed. The method in brief:
as §1

The species entered for assay [11] is Mus musculus. Put plainly: Tested for Intensity of the Final Reaction Product ofTPP-I Histochemical Staining with compound in the presence of benzaldehyde in mouse kidney cell preparations;. The method in brief:
as §1

For assay [12], the species on record is Mus musculus. Description: Tested for Color of the Final Reaction Product ofTPP-I Histochemical Staining with compound in the presence of p-nitrobenzaldehyde in mouse kidney cell preparations; brown color was observed. The method in brief:
as §1

The species entered for assay [13] is Mus musculus. Description: Tested for Color of the Final Reaction Product ofTPP-I Histochemical Staining with compound in the presence of benzaldehyde in mouse kidney cell preparations; brown color was observed. The method in brief:
as §1

`C[C@H](NC(=O)[C@@H]1CCCN1C(=O)CN)C(=O)n1nc2cccc3c2c1-c1cccc(Cl)c1C3=O`: the Activity result in the assay filed under Mus musculus [1], in the assay listed under Mus musculus [2], in the assay listed under Mus musculus [3], in the assay filed under Mus musculus [4], in the assay filed under Mus musculus [5] and in the assay listed under Mus musculus [6] was “yellow-greenautofluorescent color was observed” each time.

As for `CC(NC(=O)[C@H](C)N)C(=O)N[C@@H](Cc1ccccc1)C(=O)NNc1ccc2c(c1)C(=O)c1ccccc1C2=O` (stereo partly specified), the Activity entry in the assay filed under Mus musculus [7], in the assay listed under Mus musculus [8], in the assay filed under Mus musculus [3], in the assay listed under Mus musculus [9], in the assay filed under Mus musculus [10] and in the assay listed under Mus musculus [11] was “yellow-green color was observed” throughout.

In the case of `NCC(=O)N1CCC[C@H]1C(=O)N[C@@H](CO)C(=O)NNc1cccc2c1C(=O)c1ccccc1C2=O`, the Activity result in the assay filed under Mus musculus [12], in the assay filed under Mus musculus [13], in the assay listed under Mus musculus [2] and in the assay listed under Mus musculus [6] was “brown color was observed” each time.

Values taken from ChEMBL document CHEMBL1136716, “Tripeptide probes for tripeptidyl protease I production via gene transfer” (J Med Chem, 2003).
